Data: ChEMBL document CHEMBL1131714, “Piperidine-renin inhibitors compounds with improved physicochemical properties” (Bioorg Med Chem Lett, 1999)
pIC50: −log10 of the molar value.

Tests used:
Renin [1] = biological target: T1, Renin (Homo sapiens, UniProt P00797); test: Inhibitory activity against human plasma renin; format: cell-free
T1 sequence (P00797 whole entry): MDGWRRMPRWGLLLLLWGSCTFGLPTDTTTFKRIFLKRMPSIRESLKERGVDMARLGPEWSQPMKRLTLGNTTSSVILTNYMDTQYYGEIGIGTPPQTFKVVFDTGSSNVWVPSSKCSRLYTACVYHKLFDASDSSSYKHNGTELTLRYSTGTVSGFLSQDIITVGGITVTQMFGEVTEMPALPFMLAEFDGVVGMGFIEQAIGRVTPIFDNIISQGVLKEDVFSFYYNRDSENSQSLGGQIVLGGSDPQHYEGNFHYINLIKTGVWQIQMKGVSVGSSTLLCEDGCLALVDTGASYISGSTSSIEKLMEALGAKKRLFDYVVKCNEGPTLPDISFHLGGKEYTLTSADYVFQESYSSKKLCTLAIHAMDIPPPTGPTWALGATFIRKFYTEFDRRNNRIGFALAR

Renin [2] = biological target: T1, Renin; test: Inhibitory activity against purified recombinant human renin
[3] = Distribution coefficient at pH 7.4; format: physicochemical; conditions: RP-HPLC, read-out: Log Kw
Method in brief: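 Log Kw read as log D by HPLC in 20 mM MOPS buffer, pH 7.4, on an LC-ABZ column ([…]) fitted with an LC-ABZ precolumn (20x46 mm).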

c1ccc(COCCCOc2ccc([C@@H]3[C@@H](OCc4ccc5ccccc5c4)CNC[C@H]3OCCN3CCOCC3)cc2)cc1 (racemic)
pIC50 (Renin [1]): 6.42 | pIC50 (Renin [2]): 8.74

c1ccc(COCCCOc2ccc([C@H]3CCNC[C@@H]3OCc3ccc4ccc(OCCN5CCOCC5)cc4c3)cc2)cc1 (racemic)
pIC50 (Renin [1]): 6.89 | pIC50 (Renin [2]): 7.92 | chromatographic logD [3]: 5.6

c1ccc(COCCCOc2ccc([C@H]3CCNC[C@@H]3OCc3ccc4cccnc4c3)cc2)cc1 (racemic)
pIC50 (Renin [1]): 6.09 | pIC50 (Renin [2]): 7.92

c1ccc(COCCCOc2ccc([C@H]3CCNC[C@@H]3OCc3ccc4ccccc4c3)cn2)cc1 (racemic)
pIC50 (Renin [1]): 5.15 | pIC50 (Renin [2]): 6.23 | chromatographic logD [3]: 5.1

c1ccc(COCCCOc2ncc([C@H]3CCNC[C@@H]3OCc3ccc4ccccc4c3)cn2)cc1 (racemic)
pIC50 (Renin [1]): 5.09 | pIC50 (Renin [2]): 6.09 | chromatographic logD [3]: 4.4

c1ccc(COCCCOc2ccc([C@H]3[C@H](Cn4cncn4)CNC[C@@H]3OCc3ccc4ccccc4c3)cc2)cc1 (racemic)
pIC50 (Renin [1]): 6.72 | pIC50 (Renin [2]): 9.04

c1ccc(COCCCOc2ccc([C@H]3CCNC[C@@H]3OCc3ccc4c(c3)NCCC4)cc2)cc1 (racemic)
pIC50 (Renin [1]): 6.48 | pIC50 (Renin [2]): 8.29

c1ccc(COCCCOc2ccc([C@H]3CCNC[C@@H]3OCc3ccc4ccccc4c3)cc2)cc1 (racemic)
pIC50 (Renin [1]): 5.89 | pIC50 (Renin [2]): 8.30

COc1ccccc1COCCCOc1ncc([C@H]2CCNC[C@@H]2OCc2cc(OC)c3ccccc3c2OC)cn1 (racemic)
pIC50 (Renin [1]): 6.80 | pIC50 (Renin [2]): 8.00 | chromatographic logD [3]: 4.1

COc1ccccc1COCCCOc1ccc([C@H]2CCNC[C@@H]2OCc2ccc3cccnc3c2)cc1 (racemic)
pIC50 (Renin [1]): 6.80 | pIC50 (Renin [2]): 8.40

COc1ccccc1COCCCOc1ccc([C@H]2CCNC[C@@H]2OCc2cc(OC)c3ccccc3c2OC)cc1 (racemic)
pIC50 (Renin [1]): 7.92 | pIC50 (Renin [2]): 10.06 | chromatographic logD [3]: 5.4

O[C@@H]1CNC[C@H](OCc2ccc3ccccc3c2)[C@H]1c1ccc(OCCCOCc2ccccc2)cc1 (racemic)
pIC50 (Renin [1]): 5.85 | pIC50 (Renin [2]): 8.19 | chromatographic logD [3]: 4.9

c1ccc(COCCCOc2ccc([C@H]3[C@H](CSc4ccncc4)CNC[C@@H]3OCc3ccc4ccccc4c3)cc2)cc1 (racemic)
pIC50 (Renin [1]): 6.31 | pIC50 (Renin [2]): 9.40 | chromatographic logD [3]: 5.8

COc1ccccc1COCCCOc1ccc([C@H]2CCNC[C@@H]2OCc2ccc3c(c2)NCCC3)cc1 (racemic)
pIC50 (Renin [1]): 7.43 | pIC50 (Renin [2]): 9.17 | chromatographic logD [3]: 3.8

c1ccc(COCCCOc2ccc([C@H]3[C@H](COCCN4CCOCC4)CNC[C@@H]3OCc3ccc4ccccc4c3)cc2)cc1 (racemic)
pIC50 (Renin [1]): 6.80 | pIC50 (Renin [2]): 8.48

c1ccc(COCCCOc2ccc([C@H]3CCNC[C@@H]3OCc3ccc4cc(OCCN5CCOCC5)ccc4c3)cc2)cc1 (racemic)
pIC50 (Renin [1]): 5.85 | pIC50 (Renin [2]): 7.66

COc1ccccc1COCCCOc1ccc([C@H]2CCNC[C@@H]2OCc2ccc3ccc(=O)[nH]c3c2)cc1 (racemic)
pIC50 (Renin [1]): 6.96 | pIC50 (Renin [2]): 8.10 | chromatographic logD [3]: 3.9

COc1ccccc1COCCCOc1ccc([C@H]2CCNC[C@@H]2OCc2cc(OC)c3ccccc3c2OC)cn1 (racemic)
pIC50 (Renin [1]): 6.96 | pIC50 (Renin [2]): 9.30 | chromatographic logD [3]: 4.7

O=S(=O)(O)OC[C@@H]1CNC[C@H](OCc2ccc3ccccc3c2)[C@H]1c1ccc(OCCCOCc2ccccc2)cc1 (racemic)
pIC50 (Renin [1]): 5.72 | pIC50 (Renin [2]): 8.64

O[C@H]1CNC[C@H](OCc2ccc3ccccc3c2)[C@H]1c1ccc(OCCCOCc2ccccc2)cc1 (racemic)
pIC50 (Renin [1]): 5.00 | pIC50 (Renin [2]): 8.05
